The text below walks through data of article PMC7384665 (Bioorganic & medicinal chemistry, 2020).

Like-named read-outs stand apart in the source and are kept apart here.

In one experiment the target is Recombinant FTase (Rattus norvegicus, UniProt Q02293+Q04631). Briefly: FTase enzyme assay. It is filed as biochemical. The conditions noted are these: for FTase inhibitory activity: concentrations as high as 100 μM, data not shown.
The subject of experiment [1] is RPMI-8226 myeloma cells. Kind of experiment: Cellular assays: Rap1a immunoblot and intracellular lambda light chain ELISA. It is filed as cell-based. Background: Immunoblotting shows a protein as a band on a membrane.
In experiment [2] the test system is RPMI-8226 myeloma cells. Briefly: H-Ras immunoblot. It is filed as cell-based. The conditions noted are these: RPMI-8226 cells, 48 h.
A further experiment addresses Recombinant GGTase I (Rattus norvegicus, UniProt P53610+Q04631). Kind of experiment: GGTase I enzyme assay. It is filed as biochemical. Summed up: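 Recombinant GGTase I activity measured by a modified Temple et al. method, with dansyl-peptide substrates (dansyl-GCVLS and dansyl-GCVLL listed for the FTase/GGTase I assays); fluorescence change followed over time on a microplate reader. Test compound run in duplicate at multiple concentrations, three independent experiments; IC50 obtained from concentration-response curves.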

[3] abbreviates: concentrations as high as 100 μM, data not shown.

Sequence of Recombinant FTase (Q02293 whole entry, one chain of several): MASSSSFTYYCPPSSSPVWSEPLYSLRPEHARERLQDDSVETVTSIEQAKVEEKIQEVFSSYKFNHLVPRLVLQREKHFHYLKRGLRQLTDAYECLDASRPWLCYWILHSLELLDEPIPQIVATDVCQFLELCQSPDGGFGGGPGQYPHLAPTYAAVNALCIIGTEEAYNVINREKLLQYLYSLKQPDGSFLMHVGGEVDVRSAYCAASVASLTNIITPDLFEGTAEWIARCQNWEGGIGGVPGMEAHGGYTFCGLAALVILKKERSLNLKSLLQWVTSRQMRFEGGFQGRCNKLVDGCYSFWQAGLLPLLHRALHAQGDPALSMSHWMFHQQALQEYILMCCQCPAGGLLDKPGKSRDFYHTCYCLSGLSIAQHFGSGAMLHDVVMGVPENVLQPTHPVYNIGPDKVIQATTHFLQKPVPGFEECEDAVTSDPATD
Sequence of Recombinant GGTase I (P53610 whole entry, one chain of several): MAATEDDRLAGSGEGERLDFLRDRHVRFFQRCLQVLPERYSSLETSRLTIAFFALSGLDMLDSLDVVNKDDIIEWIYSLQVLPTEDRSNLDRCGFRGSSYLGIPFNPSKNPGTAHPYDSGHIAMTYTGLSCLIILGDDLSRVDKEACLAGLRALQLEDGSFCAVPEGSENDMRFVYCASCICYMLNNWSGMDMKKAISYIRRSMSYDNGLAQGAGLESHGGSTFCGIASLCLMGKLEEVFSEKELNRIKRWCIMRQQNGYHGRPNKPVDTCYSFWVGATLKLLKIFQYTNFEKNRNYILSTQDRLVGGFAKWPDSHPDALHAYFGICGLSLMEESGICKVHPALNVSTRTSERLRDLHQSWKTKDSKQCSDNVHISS

For the molecule `CC(C)=CCC/C(C)=C\C(=O)NCCC(P(=O)(O)O)P(=O)(O)O` [Compound 2c], at Recombinant FTase (read-out: FTase inhibitory activity), the inhibition at 100 µM was less than 30%.
For the molecule `CC(C)=CCC/C(C)=C\CC(=O)NCCC(P(=O)([O-])[O-])P(=O)([O-])[O-].[Na+].[Na+].[Na+].[Na+]` [Compound 2g, Disodium (1-[bis(sodiooxy)phosphoryl]-3-[(3Z)-4,8-dimethylnona-3,7-dienamido]propyl)phosphonate], the “Fold increase in GGDPS inhibitor activity with respect to 2c” value in the experiment with RPMI-8226 myeloma cells [1] (Figure 3B, Rap1a immunoblot) is 10 fold. In addition, in the experiment with RPMI-8226 myeloma cells [2], the “Effect on H-Ras farnesylation (prenylation)” value (“Effect on H-Ras farnesylation” below) is on record as “None of these compounds (2g, 2h, 2i, 2e, 2d) disrupted H-Ras farnesylation”. Moreover, the “GGTase I inhibitory activity” value on Recombinant GGTase I (setting [3]) was “no inhibitory activity was observed”. The FTase inhibitory activity result at Recombinant FTase is listed as “no inhibitory activity was observed”.
For `CC(C)=CCC/C(C)=C/CCC(=O)NCCC(P(=O)([O-])[O-])P(=O)([O-])[O-].[Na+].[Na+].[Na+].[Na+]` [Compound 2h, Disodium (1-[bis(sodiooxy)phosphoryl]-3-[(4E)-5,9-dimethyldeca-4,8-dienamido]propyl)phosphonate], in the experiment with RPMI-8226 myeloma cells [2], the “Effect on H-Ras farnesylation” value is given as “None of these compounds (2g, 2h, 2i, 2e, 2d) disrupted H-Ras farnesylation”. Also, the “GGTase I inhibitory activity” value on Recombinant GGTase I (setting [3]) was “no inhibitory activity was observed”. For the same molecule, at Recombinant FTase, the FTase inhibitory activity entry is listed as “no inhibitory activity was observed”.
For `CC(C)=CCCC(=O)NCCC(P(=O)([O-])[O-])P(=O)([O-])[O-].[Na+].[Na+].[Na+].[Na+]` [Compound 2j, Disodium (1-[bis(sodiooxy)phosphoryl]-3-(5-methylhex-4-enamido)propyl)phosphonate], in the experiment on RPMI-8226 myeloma cells [2], the “Effect on H-Ras farnesylation” value is given as “lack of effect”.
Turning to `CC(C)=CCC[C@@H](C)CC(=O)NCCC(P(=O)([O-])[O-])P(=O)([O-])[O-].[Na+].[Na+].[Na+].[Na+]` [Compound 2e, Disodium (1-[bis(sodiooxy)phosphoryl]-3-[(3R)-3,7-dimethyloct-6-enamido]propyl)phosphonate], in the experiment with RPMI-8226 myeloma cells [1] (cellular assays), the “Fold more potent than S-isomer 2d” value is 10 fold. Besides, the “Effect on H-Ras farnesylation” value in the experiment on RPMI-8226 myeloma cells [2] was “None of these compounds (2g, 2h, 2i, 2e, 2d) disrupted H-Ras farnesylation”. The “GGTase I inhibitory activity” value at Recombinant GGTase I (setting [3]) is reported as “no inhibitory activity was observed”. Also, the FTase inhibitory activity entry at Recombinant FTase is “no inhibitory activity was observed”.
Consider `CC(C)=CCC/C(C)=C/C(=O)NCCC(P(=O)([O-])[O-])P(=O)([O-])[O-].[Na+].[Na+].[Na+].[Na+]` [Compound 2b, Disodium (1-[bis(sodiooxy)phosphoryl]-3-[(2E)-3,7-dimethylocta-2,6-dienamido]propyl)phosphonate], for which, in the experiment with RPMI-8226 myeloma cells [2], the “Effect on H-Ras farnesylation” value is “disrupted H-Ras farnesylation”. Moreover, the “GGTase I inhibitory activity” value at Recombinant GGTase I was “no inhibitory activity”.
In the case of `CC(C)=CCC[C@H](C)CC(=O)NCCC(P(=O)([O-])[O-])P(=O)([O-])[O-].[Na+].[Na+].[Na+].[Na+]` [Compound 2d, Disodium (1-[bis(sodiooxy)phosphoryl]-3-[(3S)-3,7-dimethyloct-6-enamido]propyl)phosphonate], in the experiment on RPMI-8226 myeloma cells [2], the “Effect on H-Ras farnesylation” value is recorded as “None of these compounds (2g, 2h, 2i, 2e, 2d) disrupted H-Ras farnesylation”. For the same molecule, the “GGTase I inhibitory activity” value on Recombinant GGTase I (setting [3]) is reported as “no inhibitory activity was observed”. For the same molecule, the FTase inhibitory activity entry at Recombinant FTase is recorded as “no inhibitory activity was observed”.
Turning to `CC(C)=CCC/C(C)=C\CCC(=O)NCCC(P(=O)([O-])[O-])P(=O)([O-])[O-].[Na+].[Na+].[Na+].[Na+]` [Compound 2i, Disodium (1-[bis(sodiooxy)phosphoryl]-3-[(4Z)-5,9-dimethyldeca-4,8-dienamido]propyl)phosphonate], the “Times less potent than triazole 1” value with RPMI-8226 myeloma cells [1] (by LEC) is on record as “approximately 17 times”. Further, the “Effect on H-Ras farnesylation” value with RPMI-8226 myeloma cells [2] is recorded as “None of these compounds (2g, 2h, 2i, 2e, 2d) disrupted H-Ras farnesylation”. For the same molecule, the “GGTase I inhibitory activity” value on Recombinant GGTase I (setting [3]) is listed as “no inhibitory activity was observed”. In addition, at Recombinant FTase, the FTase inhibitory activity result is recorded as “no inhibitory activity was observed”.
